Where a SMILES comes first, the peptide text is derived from it. [ ]: non-standard residue; d: D form. The star is where a group is joined. Phe(4-CN) = N#Cc1ccc(C[C@H](N)C(=O)O)cc1; Hydrocinnamoyl = O=C(CCc1ccccc1)*; hPhe = N[C@@H](CCc1ccccc1)C(=O)O; 2Thi = N[C@@H](Cc1cccs1)C(=O)O; Orn = NCCC[C@H](N)C(=O)O
These compounds were tested against T1, Serine racemase (Homo sapiens) (UniProt Q9GZT4) (assay: Inhibition of human serine racemase at 2 mM).
T1 sequence (whole entry): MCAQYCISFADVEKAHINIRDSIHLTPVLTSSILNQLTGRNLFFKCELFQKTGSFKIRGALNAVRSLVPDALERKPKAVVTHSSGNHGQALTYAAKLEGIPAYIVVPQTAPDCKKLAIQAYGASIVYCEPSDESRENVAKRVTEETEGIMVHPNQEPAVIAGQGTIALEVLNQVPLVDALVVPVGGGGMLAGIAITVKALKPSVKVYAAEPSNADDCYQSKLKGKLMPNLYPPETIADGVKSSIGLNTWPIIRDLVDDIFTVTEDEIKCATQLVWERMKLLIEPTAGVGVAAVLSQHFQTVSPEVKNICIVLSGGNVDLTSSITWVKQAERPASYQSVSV
Outline: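 Recombinant His-tagged hSR (E. coli, Ni-NTA). Inhibitor tested at 2 mM in a DAAO/LDH-coupled assay of total racemization plus elimination, with the NADH decrease followed at 340 nm. Buffer: 200 mM TEA·HCl, 150 mM KCl, 50 µM PLP, 5 mM MgCl2, 2.5 mM ATP, 10 mM DTT. L-serine substrate. Reported as percent decrease in activity.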

| Structure (SMILES) | inhibition |
| --- | --- |
| CCC(C)C[C@H](NC(=O)CCc1ccccc1)C(=O)N[C@@H](Cc1c[nH]cn1)C(N)=O (stereo partly specified) | 54% |
| NCCCC[C@H](NC(=O)[C@H](Cc1c[nH]cn1)NC(=O)CCc1ccccc1)C(N)=O (Hydrocinnamoyl-His-Lys-NH2) | 40% |
| CC[C@@H](C)[C@H](NC(=O)[C@H](Cc1c[nH]cn1)NC(=O)CCc1ccccc1)C(=O)NCCOCCOCNC(=O)CCC(N)=O | 0% |
| CSCC[C@H](NC(=O)N1C(=O)OC[C@@H]1c1ccccc1)C(=O)N[C@@H](CCC(=O)O)C(N)=O | 8% |
| CC[C@@H](C)[C@H](NC(=O)[C@H](Cc1c[nH]cn1)NC(=O)CCc1ccccc1)C(N)=O | 74% |
| NC(=O)[C@H](Cc1cccc(C(=O)c2ccccc2)c1)NC(=O)[C@H](Cc1ccccc1)NC(=O)COCC(=O)O | 4% |
| CC[C@@H](C)[C@H](NC(=O)[C@H](CO)NC(=O)/C=C/c1cccnc1)C(N)=O | 10% |
| N#Cc1ccc(C[C@H](NC(=O)c2ccc(-c3ccccc3)cc2)C(=O)NC2(C(N)=O)CCC(O)CC2)cc1 (stereo partly specified) | 0% |
| NCCC[C@H](NC(=O)[C@H](Cc1c[nH]cn1)NC(=O)CCc1ccccc1)C(N)=O (Hydrocinnamoyl-His-[Orn]-NH2) | 49% |

Other lines, results leading:

| inhibition | Structure (SMILES) |
| --- | --- |
| 70% | NC(=O)[C@H](CCc1ccccc1)NC(=O)[C@H](Cc1c[nH]cn1)NC(=O)CCc1ccccc1 (Hydrocinnamoyl-His-[hPhe]-NH2) |
| 68% | NC(=O)[C@H](Cc1cccs1)NC(=O)[C@H](Cc1c[nH]cn1)NC(=O)CCc1ccccc1 (Hydrocinnamoyl-His-[2Thi]-NH2) |
| 57% | CC(C)C[C@H](NC(=O)[C@H](Cc1c[nH]cn1)NC(=O)CCc1ccccc1)C(N)=O (Hydrocinnamoyl-His-Leu-NH2) |
| 72% | N#Cc1ccc(C[C@H](NC(=O)CCc2ccccc2)C(=O)N[C@@H](Cc2c[nH]cn2)C(N)=O)cc1 (Hydrocinnamoyl-[Phe(4-CN)]-His-NH2) |
| 42% | NC(=O)C[C@H](NC(=O)CCc1ccccc1)C(=O)N[C@@H](Cc1c[nH]cn1)C(N)=O (Hydrocinnamoyl-Asn-His-NH2) |

Each compound was assayed against T2, Serine racemase (Homo sapiens, UniProt Q9GZT4) (assay: Inhibition of human serine racemase).
T2 sequence (Q9GZT4 whole entry): T1 sequence (whole entry)
Outline: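 His-tagged hSR expressed in E. coli BL21 and Ni-NTA purified. Combined racemization plus elimination rate coupled via DAAO and LDH; NADH decrease read at 340 nm. Mix: 200 mM TEA·HCl, 150 mM KCl, 50 µM PLP, 5 mM MgCl2, 2.5 mM ATP, 10 mM DTT, 0.3 mM NADH. Varied L-serine against fixed inhibitor levels (0–2 mM), 40 min preincubation. KI obtained by global fit of data.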

| Structure (SMILES) | Ki |
| --- | --- |
| CC[C@@H](C)[C@H](NC(=O)[C@H](Cc1c[nH]cn1)NC(=O)CCc1ccccc1)C(N)=O | 610 µM |
| NC(=O)[C@H](CCc1ccccc1)NC(=O)[C@H](Cc1cnc[nH]1)NC(=O)CCc1ccccc1 (Hydrocinnamoyl-His-[hPhe]-NH2) | 320 µM |

Reference: ChEMBL document CHEMBL1146096, “Slow-binding human serine racemase inhibitors from high-throughput screening of combinatorial libraries” (J Med Chem, 2006)
